HUVEC prolif 384 = inhibitors of HUVEC proliferation, primary screen, cell-based, 384-well | actives 1.1% (n = 86,000) | viability, % at 10 µM (by protocol) | CellTiter-Glo luminescence, 72 h; stronger effect = lower value | AID 648, 2007;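 active = viability at or below 30%; inactive = viability above 30%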;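 note: 100% = median luminescence of DMSO-only cell control wells on each plate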
H69AR growth 86K = proliferation blockers of H69AR lung cancer cells, primary screen, cell-based, human, 86K library. H69AR lung tumor viability, ATP luminescence, 72 h; stronger effect = lower value. viability, % at 10 µM. actives 6% (n = 85,000). AID 598, 2007;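 active = viability at or below 40%; inactive = viability above 40%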;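 note: multidrug resistant small cell line overexpressing MRP-1 efflux transporter; 100% = mean luminescence of untreated control wells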
HCT116 bCat-KO = primary screen for growth suppressors in beta-catenin knockout HCT116 cells (colon tumor, human); viability, % at 10 µM; actives 1.5% (n = 140,000); HCT116 beta-catenin knockout viability, CellTiter-Glo, 60 h; stronger effect = lower value;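 active = viability at or under a set limit, the compound median less 4 SD, cut at about 6% in these data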;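 note: 0% = Hyamine 1622 control at 20 µM and 100% = untreated cell control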
HCT116 PTEN-null = growth suppression of PTEN-null HCT116, primary screen, cell-based, CellTiter-Glo; HCT116 PTEN-null viability, 60 h; stronger effect = lower value; viability, % at 10 µM; actives 1.2% (n = 140,000); AID 827, 2007;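 active = viability at or below a set limit, 4 SD under the median of all tested compounds, cut at about 3.7% in these data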;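 note: PTEN knockout HCT116 line with beta catenin targeted HCT116 as companion control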
Lung fibro prol = antiproliferative effect on LL 47 fibroblasts – human, LL 47 cells, CellTiter-Glo luminescence, primary screen; LL 47 human lung fibroblast viability, ATP luminescence; stronger effect = lower value; viability, % at 10 µM; actives 1.1% (n = 85,000);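 active = viability at or below 50% in the single dose screen; inactive = viability above 50%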;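 note: compound exposure lasted 72 h before the ATP readout; 100% = median luminescence of untreated cell-only wells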
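Test system: LL 47 human lung fibroblasts / Quantity: 1,150 cells in each well / Medium: IMEM growth medium with 15% fetal bovine serum / Incubation: 72 h compound exposure at 37 °C after overnight plating / Detection: CellTiter-Glo luminescence measuring cellular ATP / Read-out: % viability versus median cells-only luminescence / Benchmarks: cell-only wells, no compound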
* marks the source's active call; other numbers are inactive results; nt = no result shown. The entries come from a sample that favours hits as a whole.

SMILES	HUVEC prolif 384	H69AR growth 86K	HCT116 bCat-KO	HCT116 PTEN-null	Lung fibro prol
Cc1nn(-c2cc(N3CCCC3)ccc2[N+](=O)[O-])c(=O)c2ccccc12	83	33*	91	88	103
Cc1ccc(-n2c(SCC(N)=O)nnc2-c2ccc(S(=O)(=O)N3CCCCC3)cc2)c(C)c1	98	88	94	100	100
Cc1c2ccccc2nc2c(F)c(NCCO)c(F)c(F)c12	nt	nt	56	68	nt
N=c1sc2ccccc2n1-c1ccccc1	94	31*	99	96	100
CCNC(=O)Cn1c(=O)c2c(ncn2Cc2ccccc2)n(Cc2ccccc2)c1=O	100	78	90	95	98
NC(=O)C1CCN(C(=O)/C=C/c2ccco2)CC1	nt	nt	85	95	nt
COC(=O)C1=C(CN2CCc3ccccc32)NC(=O)NC1c1cc(C)ccc1C (stereo not drawn)	85	34*	58	41	89
CC(c1ccccc1)N(NC(=O)C(O)(c1ccccc1)c1ccccc1)C(=O)c1ccccc1 (stereo not drawn)	nt	nt	36	1.7*	nt
O=C(/C=C/c1cccc(Cl)c1)c1nc2ccccc2[nH]1	nt	nt	0.7*	1.0*	nt
Cn1cccc1/C=C1\SC(=O)N(c2ccc(O)cc2)C1=O	nt	nt	102	105	nt
CCCNC(=O)NCCc1c(C)[nH]c2ccccc12	101	93	99	100	101
COc1cccc(-c2nc(-c3ccc(NC(=O)Cc4ccccc4OC)cc3)no2)c1	101	107	85	72	97
Cc1cc2cc(C)c3nnc(SCC(=O)N4CCc5ccccc54)n3c2cc1C	nt	nt	82	74	nt
[O-][n+]1onc2c3ccnnc3ccc21	104	38*	91	93	92
CCOc1ccc(S(=O)(=O)Nc2cc(OC)ccc2OC)cc1	50	23*	14	9	100
COc1cccc(C2=NOC(C(=O)NCc3ccccc3)C2)c1 (stereo not drawn)	63	26*	92	83	97
Cc1cccc(C)c1OCC(=O)OC/C(O)=C(\C#N)c1nc2ccccc2[nH]1	nt	nt	10	11	nt
O=C(Cn1nc(Cl)nc1Cl)c1cc2ccccc2oc1=O	90	32*	93	87	99
COc1cc2c(=O)n(Cc3ccccc3)c(=O)n(CC(=O)NCCc3ccccc3)c2cc1OC	76	33*	67	33	65
O=C(Cn1nnc(-c2ccccc2NC(=O)c2ccco2)n1)NC1CCCCC1	95	82	93	77	88
Cc1cnc(C(=O)Nc2ccc(N3CCN(C(=O)OC(C)(C)C)CC3)cc2)cn1	72	28*	16	12	60
Cc1cc(Cl)c(S(=O)(=O)N2CCN(c3cccc(C)c3C)CC2)cc1OCC(N)=O	88	38*	58	68	90
CCOCc1cnc(C)nc1NCC(=O)c1c(C)n(C)c2ccc(OC)cc12	61	34*	94	91	96
CCOC(=O)c1c(NC(=O)CSc2nnnn2-c2ccc(OC)cc2)sc(C)c1C	75	30*	79	88	96
COc1ccc(Cl)cc1NC(=O)c1ccco1	80	83	89	95	94
SMILES	HUVEC prolif 384	H69AR growth 86K	HCT116 bCat-KO	HCT116 PTEN-null	Lung fibro prol
CC(C)CC(=O)Nc1cccc(C(=O)Nc2ccccc2C(=O)O)c1	96	100	100	105	101
Cc1ccc(-n2nnnc2Sc2ccc(S(=O)(=O)NCCN(C)C)cc2[N+](=O)[O-])cc1	nt	nt	1.7*	1.6*	nt
CCNC(=S)N(CCc1c(C)[nH]c2ccccc12)Cc1cc(OC)c(OC)c(OC)c1	nt	nt	73	67	nt
Cc1cc(Cl)ccc1OCCCC(=O)N1CCN(C)CC1	98	83	76	79	89
CCCCOC(=O)CCn1c(=S)oc2ccccc21	97	87	104	92	104
Cc1sc2nc(-c3cccs3)nc(N3CCCN(C)CC3)c2c1C	21*	24*	nt	nt	56
Cc1cccc(/C=C(\c2nc3ccccc3[nH]2)S(=O)(=O)c2ccccc2)c1	nt	nt	1.9*	0.9*	nt
COc1ccccc1C(=O)NC(=Nc1nc2ccccc2o1)NC(=O)c1ccccc1OC	14*	18*	2.5*	2.1*	71
COc1ccc(C(=O)n2c(-c3ccco3)nc3ccccc32)cc1	53	24*	14	20	65
CC(C)Cc1ccc(/C=C/C(=O)NC2CC2)cc1	nt	nt	95	97	nt
CCN1CCN(C(c2ccccn2)c2c(NC(=O)c3ccccc3)sc(C)c2C)CC1 (stereo not drawn)	nt	nt	67	60	nt
C=CCn1c(SCc2c(C)noc2C)nnc1C1COc2ccccc2O1 (stereo not drawn)	82	94	77	80	86
